The text below walks through data of ChEMBL document CHEMBL1128338, “Synthesis and activity of some antimalarial bisquinolines” (J Med Chem, 1995).

As a reminder, the IC50 is the midpoint of a concentration-inhibition curve. A high value points to a need for much substance.

Assay [1] deals with Plasmodium falciparum. Briefly: In vitro inhibition of chloroquine-resistant Plasmodium falciparum FAC8. It is filed as functional, organism-based. The gist of the method: (§1)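 P. falciparum blood-stage cultures plated at c. 1% parasitemia, 2% hematocrit, exposed to a range of drug concentrations (compounds from 30 mM DMSO stocks; final DMSO <0.1%). Incubated 4 days with daily replacement of drug-containing medium. Growth curves run in duplicate; IC50 taken as concentration giving 50% growth inhibition.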

The test system of assay [2] is Plasmodium falciparum. Briefly: In vitro inhibition chloroquine-resistant Plasmodium falciparum K1. It is filed as functional, organism-based. The gist of the method:
as §1

The test system of assay [3] is Plasmodium falciparum. The assay can be described thus: In vitro inhibition of chloroquine-sensitive Plasmodium falciparum D-10. Format: functional, organism-based. The gist of the method:
as §1

A short description of assay [4]: Resistance index as the ratio of IC50 value against FAC8 to that of D10 strains. It is filed as functional. The gist of the method: (§2)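 Ratio of IC50 against the CQ-resistant strain (FAC8 or K1) to IC50 against CQ-sensitive D10. IC50s from 4-day growth assays at c. 1% parasitemia, 2% hematocrit, daily drug-medium replacement, duplicate growth curves.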
Assay [5] is described as follows: Resistance index as the ratio of IC50 value against K1 to that of D10 strains. It is filed as functional. In outline: as §2

Take `CCN(CC)CCCC(C)Nc1ccnc2c(NC(=O)C(=O)Nc3cccc4c(NC(C)CCCN(CC)CC)ccnc34)cccc12` (stereo not given): the IC50 in the assay on Plasmodium falciparum [1] was 1.9 µM; with Plasmodium falciparum [2], 2.3 µM; with Plasmodium falciparum [3], 1.3 µM. Also, the values for the Resistance index in assay [4] and in assay [5] were 1.4 and 1.7, respectively.

As for `CCN(CC)CCCC(C)Nc1ccnc2ccc(NC(=O)CCCCC(=O)Nc3ccc4nccc(NC(C)CCCN(CC)CC)c4c3)cc12` (stereo not given), the IC50 with Plasmodium falciparum [1] came out at 10.3 µM; in the assay on Plasmodium falciparum [2], 15.9 µM; in the assay with Plasmodium falciparum [3], 9.6 µM. Also, the figures for the Resistance index in assay [4] and in assay [5] were 1.1 and 1.7, respectively.

With `CCN(CC)CCCC(C)Nc1ccnc2c(NC(=O)CCCCCCCCC(=O)Nc3cccc4c(NC(C)CCCN(CC)CC)ccnc34)cccc12` (stereo not given), the IC50 worked out at 0.31 µM in the assay on Plasmodium falciparum [1], 0.29 µM in the assay with Plasmodium falciparum [2] and 0.26 µM in the assay with Plasmodium falciparum [3]. Besides, the figures for the Resistance index in assay [4] and in assay [5] were 1.2 and 1.1, respectively.

With `CCN(CC)CCCC(C)Nc1ccnc2c(NC(=O)CCCCC(=O)Nc3cccc4c(NC(C)CCCN(CC)CC)ccnc34)cccc12` (stereo not given), the IC50 worked out at 0.12 µM in the assay with Plasmodium falciparum [1], 0.23 µM with Plasmodium falciparum [2] and 0.13 µM in the assay on Plasmodium falciparum [3]. The Resistance index is 0.9 in assay [4] and 1.8 in assay [5].

Consider `CCN(CC)CCCC(C)Nc1ccnc2ccc(NC(=O)CCCCCCC(=O)Nc3ccc4nccc(NC(C)CCCN(CC)CC)c4c3)cc12` (stereo not given), for which the IC50 with Plasmodium falciparum [1] turned out to be 5.2 µM; with Plasmodium falciparum [2], 7.4 µM; in the assay with Plasmodium falciparum [3], 5 µM. The Resistance index in assay [4] is 1; in assay [5], 1.5.

Take `CCN(CC)CCCC(C)Nc1ccnc2ccc(NC(=O)C(=O)Nc3ccc4nccc(NC(C)CCCN(CC)CC)c4c3)cc12` (stereo not given): the IC50 in the assay on Plasmodium falciparum [1] worked out at 1.8 µM; in the assay with Plasmodium falciparum [2] it was 2.2 µM; in the assay with Plasmodium falciparum [3] it was 2.6 µM. Besides, the results for the Resistance index in assay [4] and in assay [5] were 0.7 and 0.8, respectively.

With `CCN(CC)CCCC(C)Nc1ccnc2c(NC(=O)CCCCCCC(=O)Nc3cccc4c(NC(C)CCCN(CC)CC)ccnc34)cccc12` (stereo not given), the values for the IC50 in the assay with Plasmodium falciparum [1], with Plasmodium falciparum [2] and with Plasmodium falciparum [3] were 0.35 µM, 0.6 µM and 0.38 µM, respectively. Moreover, the Resistance index amounted to 0.9 in assay [4] and 1.6 in assay [5].

Regarding `CCN(CC)CCCC(C)Nc1ccnc2ccc(NC(=O)CCCCCCCCC(=O)Nc3ccc4nccc(NC(C)CCCN(CC)CC)c4c3)cc12` (stereo not given), the IC50 is 3.8 µM with Plasmodium falciparum [1], 8.4 µM in the assay on Plasmodium falciparum [2] and 5.7 µM with Plasmodium falciparum [3]. The Resistance index in assay [4] turned out to be 0.7; in assay [5], 1.5.

As to `CCN(CC)CCCC(C)Nc1ccnc2c(NC(=O)CCC(=O)Nc3cccc4c(NC(C)CCCN(CC)CC)ccnc34)cccc12` (stereo not given), the IC50 is 1.2 µM in the assay on Plasmodium falciparum [1], 2.5 µM with Plasmodium falciparum [2] and 0.5 µM in the assay on Plasmodium falciparum [3]. Also, the Resistance index in assay [4] is 2.2; in assay [5], 5.
